Test results as given in ChEMBL document CHEMBL2390837, “Synthesis, cytotoxic activity and DNA-interaction studies of novel anthraquinone-thiosemicarbazones with tautomerizable methylene group” (Eur J Med Chem, 2013).
pIC50: −log10 of the molar value. Active and inactive are the calls of the source. No cut-off for these calls is given here.

Legend:
[1] = tested on: HeLa; test: Cell cycle arrest in human HeLa cells assessed as accumulation at G2/M phase at IC50 after 24 hrs by propidium iodide staining-based FACS flow cytometric analysis (reference value: 21.66%); assay type: functional
[2] = tested on: HeLa; test: Cytotoxicity against human HeLa cells after 72 hrs by MTT assay; assay type: functional, cell-based
In short: (§1)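 Cells seeded in 96-well plates: HeLa 2000, MDA-MB-361 7000, MDA-MB-453 3000, K562, A549 and MRC-5 5000 per well. Compounds added at 5–100 μM (final), DMSO ≤0.5%, in RPMI-1640 with 10% FBS. Added after 24 h, except K562 at 2 h after seeding. Exposure 72 h, then MTT 4 h at 37 °C, SDS solubilization, A570 read. IC50 is the mean ± SD of three independent experiments.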

[3] = tested on: HeLa; test: Induction of apoptosis in human HeLa cells at IC90 after 24 hrs by propidium iodide staining-based FACS flow cytometric analysis in presence of caspase-9 inhibitor Z-LEHD-FMK; assay type: functional, cell-based
[4] = tested on: MRC5; test: Cytotoxicity against human MRC5 cells after 72 hrs by MTT assay; assay type: cell-based; details: MRC5, 72 h; in short: as §1
[5] = tested on: HeLa; test: Cell cycle arrest in human HeLa cells assessed as accumulation at G1 phase at IC50 after 24 hrs by propidium iodide staining-based FACS flow cytometric analysis (reference value: 51.97%); assay type: functional
[6] = tested on: HeLa; test: Cell cycle arrest in human HeLa cells assessed as accumulation at G1 phase at 2 times IC50 after 24 hrs by propidium iodide staining-based FACS flow cytometric analysis (reference value: 51.97%); assay type: functional
[7] = tested on: Escherichia coli; test: Induction of Escherichia coli XL1 blue pUC18 DNA cleavage assessed as conversion of supercoiled DNA to relaxed circular DNA at 2 mM after 90 mins by agarose gel electrophoresis
In short: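 Supercoiled pUC18 (262 ng, from E. coli XL1 blue) incubated with 2 mM compound in 20 μL of 40 mM bicarbonate buffer pH 8.4 at 37 °C for 90 min. Reaction stopped with loading buffer. Analyzed on 1% agarose in TAE pH 8.24 at 80 V and stained with ethidium bromide (0.5 µg/mL).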

[8] = tested on: HeLa; test: Induction of apoptosis in human HeLa cells at IC90 after 24 hrs by propidium iodide staining-based FACS flow cytometric analysis in presence of caspase-8 inhibitor Z-IETD-FMK; assay type: functional, cell-based
[9] = tested on: DNA; test: Binding affinity to calf thymus DNA at 20 to 80 uM after 1.5 hrs by UV-vis spectrophotometric analysis; assay type: nucleic-acid assay; details: Bos taurus
In short: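 UV–Vis spectra (200–800 nm, 1 cm cells) of compound at 20, 40, 60 or 80 μM, with or without 0.12 mM CT-DNA. CT-DNA was dissolved in 10 mM Tris-HCl pH 7.9. Mixtures were in 40 mM bicarbonate buffer pH 8.4, incubated 1.5 h at 37 °C with occasional vortexing.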

[10] = tested on: HeLa; test: Cell cycle arrest in human HeLa cells assessed as accumulation at subG1 phase at 2 times IC50 after 24 hrs by propidium iodide staining-based FACS flow cytometric analysis (reference value: 9.10%); assay type: functional
[11] = tested on: A549; test: Cytotoxicity against human A549 cells after 72 hrs by MTT assay; assay type: functional, cell-based; details: A549, 72 h; in short: as §1
[12] = tested on: HeLa; test: Cell cycle arrest in human HeLa cells assessed as accumulation at S phase at 2 times IC50 after 24 hrs by propidium iodide staining-based FACS flow cytometric analysis (reference value: 16.22%); assay type: functional
[13] = tested on: HeLa; test: Cell cycle arrest in human HeLa cells assessed as accumulation at S phase at IC50 after 24 hrs by propidium iodide staining-based FACS flow cytometric analysis (reference value: 16.22%); assay type: functional
[14] = tested on: MDA-MB-361; test: Cytotoxicity against human MDA-MB-361 cells after 72 hrs by MTT assay; assay type: functional, cell-based; details: MDA-MB-361, 72 h; in short: as §1
[15] = tested on: K562; test: Cytotoxicity against human K562 cells after 72 hrs by MTT assay; assay type: functional, cell-based; details: K562, 72 h; in short: as §1
[16] = tested on: HeLa; test: Cell cycle arrest in human HeLa cells assessed as accumulation at subG1 phase at IC50 after 24 hrs by propidium iodide staining-based FACS flow cytometric analysis (reference value: 9.10%); assay type: functional
[17] = tested on: HeLa; test: Induction of apoptosis in human HeLa cells at IC90 after 24 hrs by propidium iodide staining-based FACS flow cytometric analysis in presence of caspase-3 inhibitor Z-DEVD-FMK; assay type: functional, cell-based
[18] = tested on: MDA-MB-453; test: Cytotoxicity against human MDA-MB-453 cells after 72 hrs by MTT assay; assay type: functional, cell-based; details: MDA-MB-453, 72 h; in short: as §1
[19] = tested on: Radical scavenging activity; test: Antioxidant activity assessed as DPPH radical scavenging activity after 30 mins by spectrophotometric analysis; assay type: functional
In short: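 Test solutions at 8–1000 μM in methanol mixed 1:1 by volume with 200 μM DPPH in methanol, kept 30 min in the dark at room temperature. Absorbance read at 517 nm against blanks without DPPH. Percent scavenging = (A_DPPH − A_sample)/A_DPPH × 100. IC50 (concentration halving DPPH absorbance) read from a plot of % versus concentration. Ascorbic acid and BHT used as standards.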

[20] = tested on: HeLa; test: Cell cycle arrest in human HeLa cells assessed as accumulation at G2/M phase at 2 times IC50 after 24 hrs by propidium iodide staining-based FACS flow cytometric analysis (reference value: 21.66%); assay type: functional
[21] = tested on: HeLa; test: Cell cycle arrest in human HeLa cells assessed as accumulation at subG1 phase after 24 hrs by propidium iodide staining-based FACS flow cytometric analysis; assay type: functional
[22] = tested on: DNA; test: Binding affinity to calf thymus DNA after 1.5 hrs by spectroscopic titration; assay type: nucleic-acid assay; details: Bos taurus
In short: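 Absorbance titration in 40 mM bicarbonate buffer pH 8.4. Compound held fixed at 40 μM, CT-DNA varied at (0.2–1.6) × 10⁻⁴ M. Mixtures incubated 1.5 h at 37 °C, then UV–Vis spectra recorded from 200 to 800 nm. K_B taken from a plot of [DNA]/(εA − εF) versus [DNA].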

Row | SMILES | Activity [1] | pIC50 [2] | Activity [3] | pIC50 [4] | Activity [5] | Activity [6] | Activity [7] | Activity [8] | Activity [9] | Activity [10] | pIC50 [11] | Activity [12] | Activity [13] | pIC50 [14] | pIC50 [15] | Activity [16] | Activity [17] | pIC50 [18] | pIC50 [19] | Activity [20] | other results
1 | CCOC(=O)/C(CC(=O)c1cccc2c1C(=O)c1ccccc1C2=O)=N\NC(=S)NCc1ccco1 | Active | 4.72 | Active | 4.41 | Active | Active | inactive | Active | Active | Active | 4.65 | Active | Active | 4.32 | 5.58 | Active | Active | 4.71 | 4.45 | Active | –
2 | CCOC(=O)/C(CC(=O)c1cccc2c1C(=O)c1ccccc1C2=O)=N\NC(=S)NCc1cccs1 | 15.34% | 5.08 | Active | 4.61 | 32.36% | 40.07% | inactive | Active | Active | 36.27% | 4.89 | 13.79% | 20.62% | 4.60 | 5.55 | 28.61% | Active | 4.87 | 4.18 | 3.79% | Activity [21]: Dose-dependent effect
3 | CC[n+]1c(-c2ccccc2)c2cc(N)ccc2c2ccc(N)cc21 | – | – | – | – | – | – | – | – | – | – | – | – | – | – | – | – | – | – | – | – | Kb [22]: 7 ×10⁷ /M
4 | CCOC(=O)/C(CC(=O)c1cccc2c1C(=O)c1ccccc1C2=O)=N\NC(=S)Nc1ccc(C)cc1 | Active | 4.68 | Active | 4.52 | Active | Active | inactive | Active | Active | Active | 4.65 | Active | Active | 4.49 | 5.40 | Active | Active | 4.95 | 4.39 | Active | Kb [22]: 2.91 ×10⁹ /M
5 | CCOC(=O)/C(CC(=O)c1cccc2c1C(=O)c1ccccc1C2=O)=N/NC(N)=S | Active | 4.84 | Active | 4.44 | Active | Active | inactive | Active | Active | Active | 4.54 | Active | Active | 4.51 | 5.10 | Active | Active | 4.87 | 4.69 | Active | Kb [22]: 0.55 ×10⁹ /M
6 | CCOC(=O)/C(CC(=O)c1cccc2c1C(=O)c1ccccc1C2=O)=N\NC(=S)Nc1ccccc1 | 24.11% | 5.09 | Active | 4.93 | 44.66% | 44.72% | inactive | Active | Active | 23.74% | 5.00 | 19.4% | 17.82% | 5.18 | 5.44 | 11.21% | Active | 5.16 | 4.58 | 7.61% | Kb [22]: 9.3 ×10⁹ /M; Activity [21]: Dose-dependent effect
